Reference: ChEMBL document CHEMBL4002615, “Investigation of piperazine benzamides as human β3 adrenergic receptor agonists for the treatment of overactive bladder” (Bioorg Med Chem Lett, 2017)

Assays:
[1] = target: Voltage-gated inwardly rectifying potassium channel KCNH2 (Homo sapiens, UniProt Q12809); assay: Inhibition of human ERG
[2] = target: T1, Beta-3 adrenergic receptor (Homo sapiens, UniProt P13945); assay: Agonist activity at human beta3 adrenergic receptor relative to R-(-)-isoproterenol
Target sequence in this assay (P13945 whole entry, looked up): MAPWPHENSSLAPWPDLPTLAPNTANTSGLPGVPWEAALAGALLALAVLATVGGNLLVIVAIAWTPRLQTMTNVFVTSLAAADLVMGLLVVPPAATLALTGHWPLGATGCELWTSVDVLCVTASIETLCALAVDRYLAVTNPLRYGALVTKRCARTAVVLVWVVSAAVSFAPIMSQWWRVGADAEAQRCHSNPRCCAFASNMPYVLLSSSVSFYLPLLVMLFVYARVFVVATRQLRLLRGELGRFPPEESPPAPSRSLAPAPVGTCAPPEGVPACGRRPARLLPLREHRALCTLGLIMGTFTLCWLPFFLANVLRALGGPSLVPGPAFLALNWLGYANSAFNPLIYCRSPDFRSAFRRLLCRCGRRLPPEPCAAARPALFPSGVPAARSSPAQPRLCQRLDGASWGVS

[3] = Half life in rat at 1 mg/kg, iv or 2 mg/kg, po; type: ADME, organism-based; details: in vivo
[4] = target: Sodium channel protein type 5 subunit alpha (Homo sapiens, UniProt Q14524); assay: Inhibition of human Nav1.5 by electrophysiology method
[5] = Volume of distribution in rat at 1 mg/kg, iv or 2 mg/kg, po; type: ADME, organism-based; details: in vivo
[6] = target: Sodium-dependent serotonin transporter (Homo sapiens, UniProt P31645); assay: Inhibition of SERT (unknown origin)
[7] = Plasma clearance in rat at 1 mg/kg, iv or 2 mg/kg, po; type: ADME, organism-based
Rattus norvegicus [8] = assay: Total dose normalized AUC in rat 2 mg/kg, po; type: ADME, organism-based; details: in vivo
[9] = target: Beta-2 adrenergic receptor (Homo sapiens, UniProt P07550); assay: Activity at human beta2 adrenergic receptor
[10] = target: Sodium-dependent noradrenaline transporter (Homo sapiens, UniProt P23975); assay: Inhibition of NET (unknown origin) expressed in HEK293 cells assessed as reduction in norepinephrine reuptake; type: cell-based
[11] = target: Beta-1 adrenergic receptor (Homo sapiens, UniProt P08588); assay: Activity at human beta1 adrenergic receptor
[12] = target: T1, Beta-3 adrenergic receptor; assay: Agonist activity at human beta3 adrenergic receptor
Outline: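 Human β3 receptor agonist EC50 given as the mean of at least two experiments.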
Target sequence in this assay (P13945 whole entry): as the sequence (P13945 whole entry, looked up) above

[13] = Oral bioavailability in rat 2 mg/kg; type: ADME, organism-based; details: in vivo
[14] = Induction of phospholipidosis in human HepG2 cells; type: cell-based; details: read-out: A50
[15] = Stability in dog hepatocytes assessed as parent compound remaining up to 60 mins; type: ADME, cell-based, Canis lupus familiaris, Hepatocyte; details: read-out: Stability
[16] = Volume of distribution in rhesus monkey at 0.5 mg/kg, iv or 2 mg/kg, po; type: ADME, organism-based, Macaca mulatta; details: in vivo
[17] = Stability in rat liver microsomes assessed as parent compound remaining after 45 mins; type: ADME, microsome; details: read-out: Stability
[18] = Oral bioavailability in dog at 2 mg/kg; type: ADME, organism-based, Canis lupus familiaris; details: in vivo
Rattus norvegicus [19] = assay: Unbound clearance in rat at 1 mg/kg, iv or 2 mg/kg, po; type: ADME, organism-based; details: in vivo
Rhesus monkey [20] = assay: Total dose normalized AUC in rhesus monkey at 2 mg/kg, po; type: ADME, organism-based, Macaca mulatta; details: in vivo
[21] = Unbound fraction in rat at 1 mg/kg, iv or 2 mg/kg, po; type: ADME, organism-based; details: in vivo
[22] = Stability in rat hepatocytes assessed as parent compound remaining up to 60 mins; type: ADME, cell-based, Hepatocyte; details: read-out: Stability
[23] = Plasma clearance in rhesus monkey at 0.5 mg/kg, iv or 2 mg/kg, po; type: ADME, organism-based, Macaca mulatta
Rattus norvegicus [24] = assay: Effect on nor-epinephrine level in rat brain at 10 mg/kg, po by microdialysis method; type: ADME, organism-based; details: in vivo
[25] = Stability in dog liver microsomes assessed as parent compound remaining after 45 mins; type: ADME, Canis lupus familiaris, microsome; details: read-out: Stability
Rattus norvegicus [26] = assay: Induction of nor-epinephrine efflux in medial prefrontal cortex of rat at 100 mg/kg, po measured 1 hr post dose by microdialysis method relative to control; type: ADME, organism-based; details: in vivo
Rhesus monkey [27] = assay: Unbound dose normalized AUC in rhesus monkey at 2 mg/kg, po; type: ADME, organism-based, Macaca mulatta; details: in vivo
[28] = Stability in human liver microsomes assessed as parent compound remaining after 45 mins; type: ADME, microsome; details: read-out: Stability
Rhesus monkey [29] = assay: Unbound clearance in rhesus monkey at 0.5 mg/kg, iv or 2 mg/kg, po; type: ADME, organism-based, Macaca mulatta; details: in vivo
[30] = Stability in human hepatocytes assessed as parent compound remaining up to 60 mins; type: ADME, cell-based, Hepatocyte; details: read-out: Stability
[31] = Volume of distribution in dog at 0.5 mg/kg, iv or 2 mg/kg, po; type: ADME, organism-based, Canis lupus familiaris; details: in vivo
[32] = Stability in rhesus monkey liver microsomes assessed as parent compound remaining after 45 mins; type: ADME, Macaca mulatta, microsome; details: read-out: Stability
[33] = Stability in rhesus monkey hepatocytes assessed as parent compound remaining up to 60 mins; type: ADME, cell-based, Macaca mulatta, Hepatocyte; details: read-out: Stability
Rattus norvegicus [34] = assay: Unbound dose normalized AUC in rat 2 mg/kg, po; type: ADME, organism-based; details: in vivo
[35] = Unbound fraction in rhesus monkey at 0.5 mg/kg, iv or 2 mg/kg, po; type: ADME, organism-based, Macaca mulatta; details: in vivo
Canis familiaris [36] = assay: Unbound clearance in dog at 0.5 mg/kg, iv or 2 mg/kg, po; type: ADME, organism-based, Canis lupus familiaris; details: in vivo
[37] = Half life in rhesus monkey at 0.5 mg/kg, iv or 2 mg/kg, po; type: ADME, organism-based, Macaca mulatta; details: in vivo
Rattus norvegicus [38] = assay: In vivo agonist activity at beta3-AR in po dosed rat; type: functional, organism-based
[39] = Plasma clearance in dog at 0.5 mg/kg, iv or 2 mg/kg, po; type: ADME, organism-based, Canis lupus familiaris
Canis familiaris [40] = assay: Total dose normalized AUC in dog at 2 mg/kg, po; type: ADME, organism-based, Canis lupus familiaris; details: in vivo
[41] = Oral bioavailability in rhesus monkey at 2 mg/kg; type: ADME, organism-based, Macaca mulatta; details: in vivo
[42] = Half life in dog at 0.5 mg/kg, iv or 2 mg/kg, po; type: ADME, organism-based, Canis lupus familiaris; details: in vivo
Canis familiaris [43] = assay: Unbound dose normalized AUC in dog at 2 mg/kg, po; type: ADME, organism-based, Canis lupus familiaris; details: in vivo
[44] = Unbound fraction in dog at 0.5 mg/kg, iv or 2 mg/kg, po; type: ADME, organism-based, Canis lupus familiaris; details: in vivo

Chain of Beta-1 adrenergic receptor (P08588 whole entry): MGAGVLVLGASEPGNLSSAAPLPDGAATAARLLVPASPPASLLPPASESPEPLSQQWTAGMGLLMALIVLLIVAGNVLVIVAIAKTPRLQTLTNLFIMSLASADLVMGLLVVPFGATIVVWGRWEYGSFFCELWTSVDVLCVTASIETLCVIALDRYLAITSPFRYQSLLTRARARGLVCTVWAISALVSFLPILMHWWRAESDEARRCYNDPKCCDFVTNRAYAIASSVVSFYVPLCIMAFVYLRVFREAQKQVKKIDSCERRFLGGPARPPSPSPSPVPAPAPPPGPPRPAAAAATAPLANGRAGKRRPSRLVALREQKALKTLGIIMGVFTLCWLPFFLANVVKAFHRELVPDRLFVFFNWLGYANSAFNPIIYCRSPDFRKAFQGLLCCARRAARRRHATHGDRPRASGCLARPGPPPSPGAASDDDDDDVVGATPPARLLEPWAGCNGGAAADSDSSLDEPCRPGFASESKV
Chain of Voltage-gated inwardly rectifying potassium channel KCNH2 (Q12809 whole entry): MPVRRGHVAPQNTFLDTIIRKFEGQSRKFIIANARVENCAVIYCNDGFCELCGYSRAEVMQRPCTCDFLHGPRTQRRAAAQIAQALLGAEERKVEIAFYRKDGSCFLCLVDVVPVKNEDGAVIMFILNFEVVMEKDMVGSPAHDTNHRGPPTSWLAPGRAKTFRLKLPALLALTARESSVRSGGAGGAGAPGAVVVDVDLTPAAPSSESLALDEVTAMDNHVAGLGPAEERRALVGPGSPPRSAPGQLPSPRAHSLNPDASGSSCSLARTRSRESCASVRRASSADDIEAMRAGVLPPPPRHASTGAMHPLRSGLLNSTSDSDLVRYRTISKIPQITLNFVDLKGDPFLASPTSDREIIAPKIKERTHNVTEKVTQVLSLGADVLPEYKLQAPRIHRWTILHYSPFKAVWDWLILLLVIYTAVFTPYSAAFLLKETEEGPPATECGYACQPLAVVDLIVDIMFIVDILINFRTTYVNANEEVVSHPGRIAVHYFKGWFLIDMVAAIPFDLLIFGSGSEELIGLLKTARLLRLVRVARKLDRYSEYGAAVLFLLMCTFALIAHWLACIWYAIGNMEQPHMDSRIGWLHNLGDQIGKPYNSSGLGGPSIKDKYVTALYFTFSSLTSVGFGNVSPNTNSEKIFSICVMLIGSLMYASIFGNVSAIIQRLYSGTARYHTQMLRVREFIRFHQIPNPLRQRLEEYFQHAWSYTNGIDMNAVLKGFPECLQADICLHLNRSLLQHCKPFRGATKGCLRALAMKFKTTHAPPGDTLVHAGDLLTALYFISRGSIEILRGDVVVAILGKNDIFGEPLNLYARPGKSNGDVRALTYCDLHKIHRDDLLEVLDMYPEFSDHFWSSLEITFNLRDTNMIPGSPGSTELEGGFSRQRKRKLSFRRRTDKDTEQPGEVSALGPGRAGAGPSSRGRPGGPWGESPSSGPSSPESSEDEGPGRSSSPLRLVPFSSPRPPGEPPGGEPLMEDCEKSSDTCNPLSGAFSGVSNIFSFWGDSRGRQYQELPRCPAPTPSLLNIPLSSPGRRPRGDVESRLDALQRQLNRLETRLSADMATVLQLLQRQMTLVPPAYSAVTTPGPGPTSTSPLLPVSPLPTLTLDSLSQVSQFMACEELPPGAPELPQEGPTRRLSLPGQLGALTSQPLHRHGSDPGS
Chain of Sodium-dependent noradrenaline transporter (P23975 whole entry): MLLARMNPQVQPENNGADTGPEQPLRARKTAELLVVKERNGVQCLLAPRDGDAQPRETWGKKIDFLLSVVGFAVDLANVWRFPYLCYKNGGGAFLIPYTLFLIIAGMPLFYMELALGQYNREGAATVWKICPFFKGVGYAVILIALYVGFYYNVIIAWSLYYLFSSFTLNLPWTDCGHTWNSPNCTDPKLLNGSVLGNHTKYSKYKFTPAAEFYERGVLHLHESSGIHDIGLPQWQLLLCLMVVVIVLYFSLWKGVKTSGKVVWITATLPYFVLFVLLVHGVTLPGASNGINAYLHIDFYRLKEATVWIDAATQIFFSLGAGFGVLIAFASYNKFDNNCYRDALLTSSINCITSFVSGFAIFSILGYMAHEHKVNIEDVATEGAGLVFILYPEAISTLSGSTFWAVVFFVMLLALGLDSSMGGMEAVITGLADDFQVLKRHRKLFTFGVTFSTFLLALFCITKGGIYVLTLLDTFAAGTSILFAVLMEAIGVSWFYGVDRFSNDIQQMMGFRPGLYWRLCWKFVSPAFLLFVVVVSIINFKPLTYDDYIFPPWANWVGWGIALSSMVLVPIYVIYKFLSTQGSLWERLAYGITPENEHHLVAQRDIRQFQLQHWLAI
Chain of Beta-2 adrenergic receptor (P07550 whole entry): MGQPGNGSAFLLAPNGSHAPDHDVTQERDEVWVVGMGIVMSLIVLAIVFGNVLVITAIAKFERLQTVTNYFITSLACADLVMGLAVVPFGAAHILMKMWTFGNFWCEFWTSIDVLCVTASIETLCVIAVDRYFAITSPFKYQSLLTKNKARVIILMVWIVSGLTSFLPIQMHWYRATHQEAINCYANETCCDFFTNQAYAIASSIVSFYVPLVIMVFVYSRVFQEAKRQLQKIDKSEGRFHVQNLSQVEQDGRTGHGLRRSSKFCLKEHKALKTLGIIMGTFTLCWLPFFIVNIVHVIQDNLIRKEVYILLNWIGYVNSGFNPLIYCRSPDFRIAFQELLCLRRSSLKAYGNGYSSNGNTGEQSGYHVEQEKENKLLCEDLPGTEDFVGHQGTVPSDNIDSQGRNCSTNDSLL
Chain of Sodium-dependent serotonin transporter (P31645 whole entry): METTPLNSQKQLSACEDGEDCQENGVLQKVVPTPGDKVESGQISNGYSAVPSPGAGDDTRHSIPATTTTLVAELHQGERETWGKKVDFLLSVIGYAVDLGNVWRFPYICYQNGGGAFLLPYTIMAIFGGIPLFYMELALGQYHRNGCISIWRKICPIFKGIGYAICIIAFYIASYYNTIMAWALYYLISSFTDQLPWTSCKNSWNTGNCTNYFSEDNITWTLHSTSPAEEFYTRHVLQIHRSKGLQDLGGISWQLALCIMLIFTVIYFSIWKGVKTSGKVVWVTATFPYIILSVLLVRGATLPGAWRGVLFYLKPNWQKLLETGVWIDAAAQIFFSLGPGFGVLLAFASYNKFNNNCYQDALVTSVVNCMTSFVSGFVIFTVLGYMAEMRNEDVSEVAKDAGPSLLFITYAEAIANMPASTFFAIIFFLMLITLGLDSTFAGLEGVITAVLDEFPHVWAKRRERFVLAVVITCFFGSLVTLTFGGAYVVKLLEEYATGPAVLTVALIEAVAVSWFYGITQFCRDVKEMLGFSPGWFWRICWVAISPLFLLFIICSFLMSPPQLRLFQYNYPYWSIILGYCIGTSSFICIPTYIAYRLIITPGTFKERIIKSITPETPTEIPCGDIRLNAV

With O=C(c1ccc(C[C@@H]2CC[C@H]([C@H](O)c3ccccc3)N2)cc1)N1CCN(Cc2ncn(CC(F)(F)F)n2)CC1 the IC50 [1] was > 60 µM, the Emax [2] was 113% and the half-life [3] was 5.4 h. The IC50 [4] was > 30 µM, the Vd [5] was 38 L/kg and the IC50 [6] was > 10 µM. For the same compound, the clearance [7] was 105 mL/min/kg, the AUC/dose (Rattus norvegicus [8]) was 0.3 µM·h/mg/kg and the IC50 [9] was > 20 µM. For the same compound, the EC50 [10] was 0.065 µM, the IC50 [11] was > 20 µM and the EC50 [12] was 0.0016 µM. The bioavailability [13] was < 1%.

With CCn1nnc(CN2CCN(C(=O)c3ccc(C[C@@H]4CC[C@H]([C@H](O)c5ccccc5)N4)cc3)CC2)n1 the IC50 [1] was > 60 µM, the Emax [2] was 91% and the IC50 [4] was > 30 µM. For the same compound, the IC50 [6] was > 10 µM, the IC50 [9] was > 20 µM and the EC50 [10] was 1.52 µM. The IC50 [11] was > 20 µM and the EC50 [12] was 0.0051 µM.

O=C(c1ccc(C[C@@H]2CC[C@H]([C@H](O)c3ccccc3)N2)cc1)N1CCN(Cc2nnn(CC3CC3)n2)CC1 gave an IC50 [1] of 39.4 µM, an Emax [2] of 99% and an AC50 [14] of 70 µM. The IC50 [4] was > 30 µM, the IC50 [6] was > 10 µM and the IC50 [9] was > 20 µM. For the same compound, the EC50 [10] was 1.39 µM, the IC50 [11] was > 20 µM and the EC50 [12] was 0.0052 µM.

In the case of O=C(c1ccc(C[C@@H]2CC[C@H]([C@H](O)c3ccccc3)N2)cc1)N1CCN(Cc2nnn(CC(F)(F)F)n2)CC1, the remaining at 1 h [15] is reported as 100%, the Vd [16] is reported as 5.8 L/kg and the remaining at 0.75 h [17] is reported as 71%. For the same compound, the bioavailability [18] was 100%, the CL free (Rattus norvegicus [19]) was 151 mL/min/kg and the IC50 [1] was 29.9 µM. It also gave an AUC/dose (Rhesus monkey [20]) of 0.09 µM·h/mg/kg, a fraction unbound [21] of 0.65 and a remaining at 1 h [22] of 73%. The clearance [23] was 19 mL/min/kg, the Emax [2] was 98% and the Activity (Rattus norvegicus [24]) was “Non-Toxic”. The AC50 [14] was 72 µM, the remaining at 0.75 h [25] was 85% and the “fold change (FC)” value (Rattus norvegicus [26]) was 2. For the same compound, the half-life [3] was 2.8 h, the fAUC/dose (Rhesus monkey [27]) was 0.04 µM·h/mg/kg and the remaining at 0.75 h [28] was 42%. The IC50 [4] was > 30 µM, the CL free (Rhesus monkey [29]) was 43 mL/min/kg and the remaining at 1 h [30] was 92%. For the same compound, the Vd [31] was 11 L/kg, the Vd [5] was 17 L/kg and the remaining at 0.75 h [32] was 19%. For the same compound, the IC50 [6] was > 10 µM, the remaining at 1 h [33] was 50% and the clearance [7] was 98 mL/min/kg. The AUC/dose (Rattus norvegicus [8]) was 0.14 µM·h/mg/kg, the fAUC/dose (Rattus norvegicus [34]) was 0.09 µM·h/mg/kg and the fraction unbound [35] was 0.44. For the same compound, the CL free (Canis familiaris [36]) was 35 mL/min/kg, the IC50 [9] was > 20 µM and the half-life [37] was 6.5 h. It also gave an EC50 (Rattus norvegicus [38]) of 4.5 µM, a clearance [39] of 22 mL/min/kg and an EC50 [10] of 0.627 µM. For the same compound, the AUC/dose (Canis familiaris [40]) was 1.9 µM·h/mg/kg, the IC50 [11] was > 20 µM and the bioavailability [41] was 5.4%. It also gave a half-life [42] of 6.9 h, an EC50 [12] of 0.0019 µM and a bioavailability [13] of 46%. It also gave a fAUC/dose (Canis familiaris [43]) of 1.2 µM·h/mg/kg and a fraction unbound [44] of 0.63.

With Cc1nnc(-c2cccc(CN3CCN(C(=O)c4ccc(C[C@@H]5CC[C@H]([C@H](O)c6ccccc6)N5)cc4)CC3)n2)o1 the Emax [2] was 109%, the AC50 [14] was 68 µM and the IC50 [4] was > 30 µM. The IC50 [6] was > 10 µM, the IC50 [9] was > 20 µM and the EC50 [10] was 0.254 µM. For the same compound, the IC50 [11] was > 20 µM and the EC50 [12] was 0.0025 µM.
